Measurements collected from several papers.
Compare with care: the assays were run in different laboratories.

| SMILES | test | system | setting | endpoint | value |
| --- | --- | --- | --- | --- | --- |
| CNC(=O)[C@@H](NC(=O)c1cc(OCC2(C)COC2)c(C2CC2)cn1)C(C)(C)C | – | C57BL/6 mouse, plasma | intravenous | clearance | 4.43 L/h/kg |
| Cl.Cl.O=C(CCN1CCCCC1)c1ccc(-c2ccc(C(=O)CCN3CCCCC3)cc2)cc1 | – | Sprague-Dawley rat, plasma | oral, 100 mg/kg | Tmax | 45 min |
| NC(=O)[C@@H]1CC(F)(F)CN1C(=O)c1ccc(N2CC(F)(F)C2)c(OCC2CC2)n1 | – | C57BL/6 mouse, plasma | intravenous | clearance | 1.71 L/h/kg |
| O=C(Nc1cccnn1)N1CCN([C@@H]2CCOc3cc(C(F)(F)F)ccc32)CC1 | – | male Sprague-Dawley rat, plasma | oral, 3 mg/kg | Tmax | 40.2 min |
| N=c1c2c(-c3ccccc3)c(-c3ccccc3)n(Cc3ccccc3)c2ncn1[C@H]1CC[C@H](O)CC1 | metabolic stability | beagle dog, hepatocytes | 1 µM, 4 h | compound remaining | 118% |
| C[C@]12CC[C@H](n3ccnc3)CC1=CC[C@@H]1[C@@H]2CC[C@]2(C)C(n3cnc4ccccc43)=CC[C@@H]12.Cl | – | male CD-1 mouse, plasma | intravenous, 1 mg/kg | C0 | 0.544 µg/mL |
| CN[C@H](CC(C)C)C(=O)N[C@H]1C(=O)N[C@@H](CC(N)=O)C(=O)N[C@H]2C(=O)NC3C(=O)N[C@H](C(=O)N[C@H](C(=O)NCCC[N+](C)(C)C)c4cc(O)cc(O)c4-c4cc3ccc4O)[C@H](O)c3ccc(c(Cl)c3)Oc3cc2cc(c3OC2OC(CO)C(O)[C@H](O)[C@@H]2O[C@H]2CC(C)(NCc3ccc(-c4ccc(Cl)cc4)cc3)[C@H](O)[C@H](C)O2)Oc2ccc(cc2Cl)[C@H]1O (stereo partly shown) | – | mouse, plasma | intravenous, 10 mg/kg | clearance | 0.12 L/h/kg |
| CCN(CC)CCCC[C@H](NC(=O)[C@H](CC(C)C)NC(=O)[C@H](C)NC(=O)[C@H](Cc1ccccc1)NC(=O)c1ccc(C(C)(C)C)cc1)C(=O)N[C@@H](CO)C(=O)OC | – | male Swiss mouse, blood | intravenous, 3 mg/kg | C0 | 10.9 µg/mL |
| Cc1cc(C)nc(Nc2ncc(C(=O)NCCc3c(C)[nH]c4ccccc34)cn2)c1 | – | beagle dog, plasma | intravenous, 3 mg/kg | clearance | 0.6 L/h/kg |
| CCC[C@@](N)(CO)CCc1ccc(OCCCCCC(C)C)cc1 | – | dog, plasma | oral, 20 mg/kg, fasted | Cmax | 0.669 µM |
